According to ChEMBL document CHEMBL1641407, “Imidazo[4,5-d]thiazolo[5,4-b]pyridine based inhibitors of IKK2: synthesis, SAR, PK/PD and activity in a preclinical model of rheumatoid arthritis” (Bioorg Med Chem Lett, 2011):

How the values were obtained:
[1] = target: Serine/threonine-protein kinase 16 (Homo sapiens) (UniProt O75716); experiment: Residual activity at STK16 at 10 uM relative to control
[2] = target: T1, Inhibitor of nuclear factor kappa-B kinase subunit alpha (Homo sapiens, UniProt O15111); experiment: Inhibition of IKK1
T1 sequence (O15111 whole entry): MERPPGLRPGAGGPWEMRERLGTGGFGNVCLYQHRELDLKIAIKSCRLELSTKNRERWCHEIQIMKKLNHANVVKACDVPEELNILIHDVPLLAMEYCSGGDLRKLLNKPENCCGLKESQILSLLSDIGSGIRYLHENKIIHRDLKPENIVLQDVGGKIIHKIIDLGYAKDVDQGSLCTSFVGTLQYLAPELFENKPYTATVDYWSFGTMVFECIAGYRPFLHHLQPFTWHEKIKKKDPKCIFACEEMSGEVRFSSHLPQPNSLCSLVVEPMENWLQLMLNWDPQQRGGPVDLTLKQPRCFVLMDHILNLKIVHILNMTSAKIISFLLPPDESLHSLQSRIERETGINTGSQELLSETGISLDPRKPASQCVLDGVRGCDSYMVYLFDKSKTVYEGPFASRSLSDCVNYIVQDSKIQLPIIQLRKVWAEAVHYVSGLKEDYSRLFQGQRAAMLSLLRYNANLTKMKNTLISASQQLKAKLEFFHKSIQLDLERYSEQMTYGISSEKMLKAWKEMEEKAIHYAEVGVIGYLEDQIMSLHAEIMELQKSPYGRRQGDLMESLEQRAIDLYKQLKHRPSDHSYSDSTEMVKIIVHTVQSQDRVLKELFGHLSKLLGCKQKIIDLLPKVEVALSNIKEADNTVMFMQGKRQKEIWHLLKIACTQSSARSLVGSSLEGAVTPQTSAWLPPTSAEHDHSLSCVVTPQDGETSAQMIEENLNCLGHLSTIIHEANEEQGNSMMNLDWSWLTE

[3] = Volume of distribution at steady state in rat at 2 mg/kg, iv and 10 mg/kg, po; assay type: ADME, organism-based; settings: in vivo, read-out: Vdss
[4] = target: T2, Cyclin-G-associated kinase (Homo sapiens) (UniProt O14976); experiment: Residual activity at GAK at 10 uM relative to control
T2 sequence (whole entry): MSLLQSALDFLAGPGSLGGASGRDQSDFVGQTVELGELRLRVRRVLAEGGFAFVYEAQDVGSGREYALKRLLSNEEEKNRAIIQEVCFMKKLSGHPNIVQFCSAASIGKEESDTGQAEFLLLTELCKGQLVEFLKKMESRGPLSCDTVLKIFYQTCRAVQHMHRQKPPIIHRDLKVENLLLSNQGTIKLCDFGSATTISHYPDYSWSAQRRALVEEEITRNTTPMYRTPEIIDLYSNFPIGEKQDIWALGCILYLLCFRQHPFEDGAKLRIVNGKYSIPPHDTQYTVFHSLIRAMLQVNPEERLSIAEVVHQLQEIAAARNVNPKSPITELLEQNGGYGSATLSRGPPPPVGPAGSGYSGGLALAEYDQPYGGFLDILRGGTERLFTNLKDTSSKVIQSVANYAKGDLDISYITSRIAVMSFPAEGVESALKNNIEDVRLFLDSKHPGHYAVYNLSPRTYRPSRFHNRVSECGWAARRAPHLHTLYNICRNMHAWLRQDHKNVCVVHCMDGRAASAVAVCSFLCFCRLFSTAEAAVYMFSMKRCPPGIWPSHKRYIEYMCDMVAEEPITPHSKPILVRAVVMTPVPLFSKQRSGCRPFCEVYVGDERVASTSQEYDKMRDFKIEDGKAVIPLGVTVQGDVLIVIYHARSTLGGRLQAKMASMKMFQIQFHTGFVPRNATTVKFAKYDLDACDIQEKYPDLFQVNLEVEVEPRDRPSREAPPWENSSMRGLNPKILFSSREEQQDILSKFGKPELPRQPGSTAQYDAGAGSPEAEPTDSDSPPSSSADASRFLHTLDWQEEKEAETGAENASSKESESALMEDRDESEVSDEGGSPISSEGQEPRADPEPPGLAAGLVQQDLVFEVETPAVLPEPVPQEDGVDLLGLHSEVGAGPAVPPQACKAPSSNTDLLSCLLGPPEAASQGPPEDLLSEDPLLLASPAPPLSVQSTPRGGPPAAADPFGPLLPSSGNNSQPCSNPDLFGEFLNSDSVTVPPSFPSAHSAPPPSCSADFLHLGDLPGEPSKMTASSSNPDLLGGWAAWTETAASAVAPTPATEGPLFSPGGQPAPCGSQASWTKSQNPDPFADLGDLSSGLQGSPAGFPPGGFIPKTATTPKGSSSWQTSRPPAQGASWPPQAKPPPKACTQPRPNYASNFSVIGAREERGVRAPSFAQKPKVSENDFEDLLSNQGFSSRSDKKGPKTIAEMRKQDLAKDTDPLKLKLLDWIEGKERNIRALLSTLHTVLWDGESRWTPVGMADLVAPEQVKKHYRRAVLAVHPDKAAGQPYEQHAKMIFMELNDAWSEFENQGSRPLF

[5] = Volume of distribution at steady state in dog at 2 mg/kg, iv; assay type: ADME, organism-based, Canis lupus familiaris; set-up: dose 2 mg/kg, route intravenous; settings: in vivo, read-out: Vdss
Procedure, shortened: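 Dog pharmacokinetics, iv dosing only, in vehicle PEG400:water 80:20.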

Sequence of Serine/threonine-protein kinase 16 (Homo sapiens) (O75716 whole entry): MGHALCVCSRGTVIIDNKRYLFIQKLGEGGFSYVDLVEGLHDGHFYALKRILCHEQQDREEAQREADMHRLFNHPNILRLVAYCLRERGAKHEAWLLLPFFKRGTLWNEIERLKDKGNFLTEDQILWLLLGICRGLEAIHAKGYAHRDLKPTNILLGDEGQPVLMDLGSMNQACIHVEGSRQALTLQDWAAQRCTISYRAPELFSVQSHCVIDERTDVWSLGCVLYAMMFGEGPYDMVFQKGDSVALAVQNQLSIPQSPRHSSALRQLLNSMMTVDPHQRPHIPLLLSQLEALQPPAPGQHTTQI

- residual activity [1]: < 10%
- IC50 [2]: 420 nM
- Vd [3]: 2.3 L/kg
- residual activity [4]: < 10%
- Vd [5]: 3.1 L/kg
Structure (SMILES): CCNc1nc2sc(-c3cccc([C@H](C)NC(C)=O)c3)nc2c2c1ncn2C
